# In ChEMBL document CHEMBL3232735, “Pyrrolopyrimidine-inhibitors with hydantoin moiety as spacer can explore P4/S4 interaction on plasmin” (Bioorg Med Chem, 2014):
# What was measured:
# [1] = target: Plasminogen (Homo sapiens, UniProt P00747); test: Inhibition of human plasmin using H-D-Val-Leu-LyspNA (S-2251) peptide as substrate assessed as reduction of enzyme hydrolytic activity
# How it was run: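 Plasmin activity was measured with 0.3 mM S-2251 as substrate and read as absorbance at 405 nm. IC50 is the inhibitor concentration cutting absorbance by 50% compared with the inhibitor-free control under the same conditions.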
# [2] = target: Plasma kallikrein (Homo sapiens, UniProt P03952); test: Inhibition of human plasma kallikerin using H-D-Phe-Pro-Arg-pNA (S-2302) peptide as substrate assessed as reduction of enzyme hydrolytic activity
# Sequence of Plasma kallikrein (P03952 20-390 limits assumed): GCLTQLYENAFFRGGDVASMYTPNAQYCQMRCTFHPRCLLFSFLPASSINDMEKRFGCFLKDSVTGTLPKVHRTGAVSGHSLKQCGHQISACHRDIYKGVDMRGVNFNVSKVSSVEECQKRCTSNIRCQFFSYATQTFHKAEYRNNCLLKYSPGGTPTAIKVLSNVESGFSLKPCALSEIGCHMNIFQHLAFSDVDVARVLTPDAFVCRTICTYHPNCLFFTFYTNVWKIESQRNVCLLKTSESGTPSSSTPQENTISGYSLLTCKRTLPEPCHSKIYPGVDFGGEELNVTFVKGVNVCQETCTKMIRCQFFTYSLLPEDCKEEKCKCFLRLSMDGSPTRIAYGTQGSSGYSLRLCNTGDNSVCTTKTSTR
# Sequence of Plasma kallikrein (P03952 391-638 limits assumed): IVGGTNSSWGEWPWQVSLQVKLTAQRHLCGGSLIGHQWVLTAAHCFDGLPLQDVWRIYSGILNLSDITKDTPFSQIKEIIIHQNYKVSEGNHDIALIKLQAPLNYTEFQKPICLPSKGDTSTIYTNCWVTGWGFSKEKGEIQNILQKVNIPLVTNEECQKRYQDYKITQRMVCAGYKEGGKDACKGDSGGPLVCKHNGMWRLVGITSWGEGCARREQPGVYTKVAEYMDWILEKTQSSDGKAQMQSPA
# How it was run: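 Plasma kallikrein activity on synthetic peptide substrate S-2302 at 0.2 mM, with and without inhibitor. Hydrolysis followed as absorbance at 405 nm. IC50 is the inhibitor concentration giving a 50% drop in absorbance compared with the uninhibited control under the same conditions.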
# [3] = target: Urokinase-type plasminogen activator (Homo sapiens, UniProt P00749); test: Inhibition of human plasma urokinase using Glu-Gly-Arg-pNA (S-2444) peptide as substrate assessed as reduction of enzyme hydrolytic activity
# How it was run: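 Urokinase hydrolysis of S-2444 at 0.1 mM, monitored by absorbance at 405 nm. IC50 defined as the inhibitor concentration that lowers absorbance by 50% compared with enzyme run under the same conditions without inhibitor.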
# Sequence of Plasminogen (P00747 97-580 limits assumed): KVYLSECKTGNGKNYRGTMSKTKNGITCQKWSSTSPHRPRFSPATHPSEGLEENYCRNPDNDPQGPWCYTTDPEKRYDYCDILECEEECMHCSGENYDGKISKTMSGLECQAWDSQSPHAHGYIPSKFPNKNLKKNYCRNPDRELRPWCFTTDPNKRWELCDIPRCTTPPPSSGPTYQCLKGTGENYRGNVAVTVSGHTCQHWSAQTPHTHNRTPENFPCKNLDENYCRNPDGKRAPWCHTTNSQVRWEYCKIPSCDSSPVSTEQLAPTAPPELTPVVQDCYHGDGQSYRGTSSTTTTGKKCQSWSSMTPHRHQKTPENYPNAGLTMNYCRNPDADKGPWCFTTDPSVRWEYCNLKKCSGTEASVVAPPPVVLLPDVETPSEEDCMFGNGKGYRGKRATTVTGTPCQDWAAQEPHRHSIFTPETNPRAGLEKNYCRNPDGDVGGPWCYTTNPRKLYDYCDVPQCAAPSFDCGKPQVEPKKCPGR
# Sequence of Plasminogen (P00747 581-810 limits assumed): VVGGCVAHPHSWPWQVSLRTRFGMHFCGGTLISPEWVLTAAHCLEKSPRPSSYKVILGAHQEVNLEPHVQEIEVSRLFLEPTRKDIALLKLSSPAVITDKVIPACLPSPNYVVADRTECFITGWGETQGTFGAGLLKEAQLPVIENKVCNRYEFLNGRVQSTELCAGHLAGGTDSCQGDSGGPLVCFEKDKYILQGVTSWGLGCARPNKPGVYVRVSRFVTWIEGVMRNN
Structure (SMILES),IC50 [1],IC50 [2],IC50 [3]
Cn1c(CN2C(=O)CN(c3ccc(OCc4ccncc4)c(C(N)=O)c3)C2=O)cc2cnc(C(=O)N[C@H](C#N)CCCCN)nc21,170 µM,> 1000 µM,> 1000 µM
Cn1c(CN2CC(=O)N(c3ccc(Oc4ccccc4)cc3)CC2=O)cc2cnc(C(=O)N[C@H](C#N)CCCCN)nc21,960 µM,> 1000 µM,> 1000 µM
CN1CC(=O)N(Cc2cc3cnc(C(=O)N[C@H](C#N)CCCCN)nc3n2C)C1=O,> 1000 µM,> 1000 µM,> 1000 µM
COc1ccc(N2CC(=O)N(Cc3cc4cnc(C(=O)N[C@H](C#N)CCCCN)nc4n3C)C2=O)cc1,180 µM,> 1000 µM,> 1000 µM
CCCc1ccc(N2CC(=O)N(Cc3cc4cnc(C(=O)N[C@H](C#N)CCCCN)nc4n3C)C2=O)cc1,330 µM,> 1000 µM,> 1000 µM
Cn1c(CN2C(=O)CN(c3ccc(S(N)(=O)=O)cc3)C2=O)cc2cnc(C(=O)N[C@H](C#N)CCCCN)nc21,260 µM,> 1000 µM,> 400 µM
Cn1c(CN2C(=O)CN(c3ccc(C#N)cc3)C2=O)cc2cnc(C(=O)N[C@H](C#N)CCCCN)nc21,210 µM,> 1000 µM,> 1000 µM
Cn1c(CN2C(=O)CN(c3cccc(S(N)(=O)=O)c3)C2=O)cc2cnc(C(=O)N[C@H](C#N)CCCCN)nc21,220 µM,> 1000 µM,> 1000 µM
Cn1c(CN2C(=O)CN(c3cccc(C#N)c3)C2=O)cc2cnc(C(=O)N[C@H](C#N)CCCCN)nc21,220 µM,> 1000 µM,> 1000 µM
CC(=O)COc1ccc(N2CC(=O)N(Cc3cc4cnc(C(=O)N[C@H](C#N)CCCCN)nc4n3C)C2=O)cc1,250 µM,> 1000 µM,> 1000 µM
Cn1c(CN2C(=O)CN(c3ccc(OCC(N)=O)cc3)C2=O)cc2cnc(C(=O)N[C@H](C#N)CCCCN)nc21,400 µM,> 1000 µM,> 1000 µM
Cn1c(CN2C(=O)CN(c3ccc(Oc4ccc5ncccc5c4)cc3)C2=O)cc2cnc(C(=O)N[C@H](C#N)CCCCN)nc21,> 250 µM,> 1000 µM,> 400 µM
Cn1c(CN2C(=O)CN(c3ccc(Oc4ccccc4)c(C(N)=O)c3)C2=O)cc2cnc(C(=O)N[C@H](C#N)CCCCN)nc21,510 µM,> 1000 µM,> 1000 µM

# The next compounds have a lower IC50 [1] than those just listed; values first:
IC50 [1],IC50 [2],IC50 [3],Structure (SMILES)
130 µM,740 µM,> 1000 µM,Cn1c(CN2C(=O)CN(c3ccc(F)cc3)C2=O)cc2cnc(C(=O)N[C@H](C#N)CCCCN)nc21
160 µM,> 1000 µM,> 1000 µM,Cn1c(CN2C(=O)CN(c3ccc(C(N)=O)cc3)C2=O)cc2cnc(C(=O)N[C@H](C#N)CCCCN)nc21
100 µM,> 1000 µM,> 1000 µM,Cn1c(CN2C(=O)CN(c3cccc(C(N)=O)c3)C2=O)cc2cnc(C(=O)N[C@H](C#N)CCCCN)nc21
130 µM,> 1000 µM,> 1000 µM,Cn1c(CN2C(=O)CN(c3ccc(OCC#N)cc3)C2=O)cc2cnc(C(=O)N[C@H](C#N)CCCCN)nc21
51 µM,> 1000 µM,> 400 µM,Cn1c(CN2C(=O)CN(c3ccc(Oc4ccccc4)cc3)C2=O)cc2cnc(C(=O)N[C@H](C#N)CCCCN)nc21
64 µM,> 1000 µM,> 400 µM,COc1ccc(Oc2ccc(N3CC(=O)N(Cc4cc5cnc(C(=O)N[C@H](C#N)CCCCN)nc5n4C)C3=O)cc2)cc1
87 µM,> 1000 µM,> 1000 µM,Cn1c(CN2C(=O)CN(c3ccc(OCc4ccncc4)cc3)C2=O)cc2cnc(C(=O)N[C@H](C#N)CCCCN)nc21
99 µM,> 1000 µM,> 1000 µM,Cn1c(CN2C(=O)CN(c3ccc(Oc4ccccc4C(N)=O)cc3)C2=O)cc2cnc(C(=O)N[C@H](C#N)CCCCN)nc21
